Where a chain is given by its changes, count along the chain named.
What was measured:
[1] = molecular target: T1, Nonstructural protein 5A (Hepatitis C virus) (UniProt Q5L478); experiment: Inhibition of HCV GT1a NS5A assessed as suppression of replicon RNA level by real-time PCR analysis; settings: Hepatitis C virus subtype 1a
T1 sequence (whole entry): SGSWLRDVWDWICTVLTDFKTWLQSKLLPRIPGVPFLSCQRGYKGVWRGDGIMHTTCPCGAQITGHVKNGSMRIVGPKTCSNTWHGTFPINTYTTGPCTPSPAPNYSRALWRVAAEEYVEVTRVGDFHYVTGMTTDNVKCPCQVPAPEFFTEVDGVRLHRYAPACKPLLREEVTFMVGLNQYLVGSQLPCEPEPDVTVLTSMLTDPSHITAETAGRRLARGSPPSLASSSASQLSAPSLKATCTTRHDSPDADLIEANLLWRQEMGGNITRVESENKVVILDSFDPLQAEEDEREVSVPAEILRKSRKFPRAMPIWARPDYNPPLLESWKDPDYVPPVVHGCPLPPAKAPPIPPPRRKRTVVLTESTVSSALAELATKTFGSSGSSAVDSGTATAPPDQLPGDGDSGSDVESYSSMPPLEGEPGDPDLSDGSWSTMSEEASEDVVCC

[2] = molecular target: T1, Nonstructural protein 5A (Hepatitis C virus); experiment: Inhibition of HCV GT2b NS5A assessed as suppression of replicon RNA level by real-time PCR analysis; settings: Hepatitis C virus subtype 2b
How it was run: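 GT2b replicon, which carries the naturally occurring NS5A 31M resistance-associated variant; potency given as EC90 in nM.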

[3] = test system: T2, Nonstructural protein 5A (Hepatitis C virus), Q5L478 [Y93H]; experiment: Inhibition of HCV GT1a NS5A Y93H mutant assessed as suppression of replicon RNA level by real-time PCR analysis; settings: Hepatitis C virus subtype 1a
T2 sequence (whole entry): T1 sequence (whole entry) with Y93H

[4] = test system: Nonstructural protein 5A (Hepatitis C virus), Q5L478 [UNDEFINED MUTATION]; experiment: Inhibition of HCV GT1a NS5A L31V mutant assessed as suppression of replicon RNA level by real-time PCR analysis; settings: Hepatitis C virus subtype 1a
[5] = molecular target: T1, Nonstructural protein 5A (Hepatitis C virus); experiment: Inhibition of HCV GT3a NS5A assessed as suppression of replicon RNA level by real-time PCR analysis; settings: Hepatitis C virus subtype 3a
[6] = molecular target: T1, Nonstructural protein 5A (Hepatitis C virus); experiment: Inhibition of HCV GT1b NS5A assessed as suppression of replicon RNA level by real-time PCR analysis; settings: Hepatitis C virus subtype 1b

| SMILES | EC90 [1] | EC90 [2] | EC90 [3] | EC90 [4] | EC90 [5] | EC90 [6] |
| --- | --- | --- | --- | --- | --- | --- |
| COC(=O)N[C@H](C(=O)N1CCC[C@H]1c1ncc(-c2ccc3c(c2)cc2n3C(c3cccc(OC(F)(F)F)c3)Oc3cc(-c4cnc([C@@H]5C[C@@H](F)CN5C(=O)[C@@H](NC(=O)OC)C(C)C)[nH]4)ccc3-2)[nH]1)C(C)C (some centres undefined) | 20 pM | 48000 pM | 1700 pM | 1800 pM | – | – |
| COC(=O)N[C@H](C(=O)N1CCC[C@H]1c1ncc(-c2ccc3c(c2)OC(c2ccc(OC)cc2)n2c-3cc3cc(-c4cnc([C@@H]5CCCN5C(=O)[C@@H](NC(=O)OC)C(C)C)[nH]4)ccc32)[nH]1)C(C)C (some centres undefined) | 40 pM | 15000 pM | 82000 pM | – | – | – |
| COC(=O)N[C@H](C(=O)N1CCC[C@H]1c1ncc(-c2ccc3c(c2)OC(c2cccc(OC(C)C)c2)n2c-3cc3cc(-c4cnc([C@@H]5CCCN5C(=O)[C@@H](NC(=O)OC)C(C)C)[nH]4)ccc32)[nH]1)C(C)C (some centres undefined) | 10 pM | 145000 pM | 34000 pM | 500 pM | 80 pM | – |
| COC(=O)N[C@H](C(=O)N1C[C@H](F)C[C@H]1c1ncc(-c2cc(F)c3c(c2)OC(c2cccc(OC)c2)n2c-3cc3cc(-c4cnc([C@@H]5C[C@@H](F)CN5C(=O)[C@@H](NC(=O)OC)C(C)C)[nH]4)ccc32)[nH]1)C(C)C (some centres undefined) | 6 pM | 39000 pM | 70 pM | 2000 pM | – | 7 pM |
| COC(=O)N[C@H](C(=O)N1C[C@H](F)C[C@H]1c1ncc(-c2cc(F)c3c(c2)OC(c2cccc(O[C@@H]4CCOC4)c2)n2c-3cc3cc(-c4cnc([C@@H]5C[C@@H](F)CN5C(=O)[C@@H](NC(=O)OC)C(C)C)[nH]4)ccc32)[nH]1)C(C)C (mixture of isomers) | 40 pM | 2000 pM | 1000 pM | 7000 pM | 2000 pM | – |
| CCCCOc1cccc(C2Oc3cc(-c4cnc([C@@H]5C[C@@H](F)CN5C(=O)[C@@H](NC(=O)OC)C(C)C)[nH]4)cc(F)c3-c3cc4cc(-c5cnc([C@@H]6C[C@@H](F)CN6C(=O)[C@@H](NC(=O)OC)C(C)C)[nH]5)ccc4n32)c1 (some centres undefined) | – | 126000 pM | 100 pM | 4000 pM | – | 8 pM |
| COC(=O)N[C@H](C(=O)N1CCC[C@H]1c1ncc(-c2cc(F)c3c(c2)OC(c2cc(OC)cc(OC)c2)n2c-3cc3cc(-c4cnc([C@@H]5CCCN5C(=O)[C@@H](NC(=O)OC)C(C)C)[nH]4)ccc32)[nH]1)C(C)C (some centres undefined) | 4 pM | 600 pM | 3000 pM | 100 pM | 60 pM | – |
| COC(=O)N[C@H](C(=O)N1CCC[C@H]1c1ncc(-c2ccc3c(c2)cc2n3C(c3cccc(OC(C)C)c3)Oc3cc(-c4cnc([C@@H]5C[C@@H](F)CN5C(=O)[C@@H](NC(=O)OC)C(C)C)[nH]4)cc(F)c3-2)[nH]1)C(C)C (some centres undefined) | 10 pM | 28000 pM | 900 pM | 600 pM | 70 pM | – |
| COC(=O)N[C@H](C(=O)N1CCC[C@H]1c1ncc(-c2cc(F)c3c(c2)OC(c2ccc(OC)cc2)n2c-3cc3cc(-c4cnc([C@@H]5CCCN5C(=O)[C@@H](NC(=O)OC)C(C)C)[nH]4)ccc32)[nH]1)C(C)C (some centres undefined) | 10 pM | 5000 pM | 3000 pM | 200 pM | – | – |
| COC(=O)N[C@H](C(=O)N1CCC[C@H]1c1ncc(-c2cc3c(c(-c4ccccc4)c2)-c2cc4cc(-c5cnc([C@@H]6CCCN6C(=O)[C@@H](NC(=O)OC)C(C)C)[nH]5)ccc4n2CO3)[nH]1)C(C)C | 1000 pM | 108000 pM | 250000 pM | 1000 pM | 47000 pM | – |
| CCOc1cccc(C2Oc3cc(-c4cnc([C@@H]5C[C@@H](F)CN5C(=O)[C@@H](NC(=O)OC)C(C)C)[nH]4)cc(F)c3-c3cc4cc(-c5cnc([C@@H]6C[C@@H](F)CN6C(=O)[C@@H](NC(=O)OC)C(C)C)[nH]5)ccc4n32)c1 (some centres undefined) | 10 pM | 69000 pM | 200 pM | 3000 pM | 600 pM | – |
| COC(=O)N[C@H](C(=O)N1C[C@H](F)C[C@H]1c1ncc(-c2cc(F)c3c(c2)OC(c2cccc(OC(C)C)c2)n2c-3cc3cc(-c4cnc([C@@H]5C[C@@H](F)CN5C(=O)[C@@H](NC(=O)OC)C(C)C)[nH]4)ccc32)[nH]1)C(C)C (some centres undefined) | 10 pM | 122000 pM | 100 pM | 4000 pM | 1000 pM | – |
| COC(=O)N[C@H](C(=O)N1CCC[C@H]1c1ncc(-c2cc(F)c3c(c2)OC(c2cccc(OC(C)C)c2)n2c-3cc3cc(-c4cnc([C@@H]5CCCN5C(=O)[C@@H](NC(=O)OC)C(C)C)[nH]4)ccc32)[nH]1)C(C)C (some centres undefined) | 10 pM | 18000 pM | 6000 pM | 200 pM | 50 pM | – |
| COC(=O)N[C@H](C(=O)N1CCC[C@H]1c1ncc(-c2ccc3c(c2)cc2n3C(c3ccc(OC(F)(F)F)cc3)Oc3cc(-c4cnc([C@@H]5C[C@@H](F)CN5C(=O)[C@@H](NC(=O)OC)C(C)C)[nH]4)cc(F)c3-2)[nH]1)C(C)C (some centres undefined) | 30 pM | 13000 pM | 300 pM | – | – | 8 pM |
| CCOc1cccc(C2Oc3cc(-c4cnc([C@@H]5C[C@@H](F)CN5C(=O)[C@@H](NC(=O)OC)C(C)C)[nH]4)cc(F)c3-c3cc4cc(-c5cnc([C@@H]6CCCN6C(=O)[C@@H](NC(=O)OC)C(C)C)[nH]5)ccc4n32)c1 (some centres undefined) | 10 pM | 17000 pM | 400 pM | – | 100 pM | – |
| COC(=O)N[C@H](C(=O)N1CCC[C@H]1c1ncc(-c2ccc3c(c2)OC(c2cc(Cl)cc(OC)c2)n2c-3cc3cc(-c4cnc([C@@H]5CCCN5C(=O)[C@@H](NC(=O)OC)C(C)C)[nH]4)ccc32)[nH]1)C(C)C (mixture of isomers) | 30 pM | 202000 pM | 15000 pM | 200 pM | 800 pM | – |
| CCOc1cccc(C2Oc3cc(-c4cnc([C@@H]5CCCN5C(=O)[C@@H](NC(=O)OC)C(C)C)[nH]4)cc(F)c3-c3cc4cc(-c5cnc([C@@H]6CCCN6C(=O)[C@@H](NC(=O)OC)C(C)C)[nH]5)ccc4n32)c1 (some centres undefined) | 10 pM | 8000 pM | 2000 pM | 200 pM | 20 pM | – |
| COC(=O)N[C@H](C(=O)N1CCC[C@H]1c1ncc(-c2ccc3c(c2)cc2n3C(c3cccc(OC(F)F)c3)Oc3cc(-c4cnc([C@@H]5C[C@@H](F)CN5C(=O)[C@@H](NC(=O)OC)C(C)C)[nH]4)cc(F)c3-2)[nH]1)C(C)C (some centres undefined) | 2 pM | 22000 pM | 300 pM | 700 pM | 200 pM | – |
| COC(=O)N[C@H](C(=O)N1C[C@H](F)C[C@H]1c1ncc(-c2cc(F)c3c(c2)OC(c2ccc(OC(F)(F)F)cc2)n2c-3cc3cc(-c4cnc([C@@H]5C[C@@H](F)CN5C(=O)[C@@H](NC(=O)OC)C(C)C)[nH]4)ccc32)[nH]1)C(C)C (some centres undefined) | 10 pM | 35000 pM | 200 pM | – | 1000 pM | – |
| COC(=O)N[C@H](C(=O)N1CCC[C@H]1c1ncc(-c2ccc3c(c2)OCn2c-3cc3c(F)c(-c4cnc([C@@H]5CCCN5C(=O)[C@@H](NC(=O)OC)C(C)C)[nH]4)ccc32)[nH]1)C(C)C | > 800 pM | – | – | – | – | > 500 pM |
| COC(=O)N[C@H](C(=O)N1CCC[C@H]1c1ncc(-c2ccc3c(c2)OC(c2cc(OC)cc(OC)c2)n2c-3cc3cc(-c4cnc([C@@H]5CCCN5C(=O)[C@@H](NC(=O)OC)C(C)C)[nH]4)ccc32)[nH]1)C(C)C (some centres undefined) | 4 pM | 11000 pM | 8000 pM | 300 pM | 80 pM | – |
| CCOc1cccc(C2Oc3cc(-c4cnc([C@@H]5CCCN5C(=O)[C@@H](NC(=O)OC)C(C)C)[nH]4)ccc3-c3cc4cc(-c5cnc([C@@H]6CCCN6C(=O)[C@@H](NC(=O)OC)C(C)C)[nH]5)ccc4n32)c1 (some centres undefined) | 20 pM | 22000 pM | 16000 pM | 900 pM | 200 pM | – |
| COC(=O)N[C@H](C(=O)N1CCC[C@H]1c1ncc(-c2cc3c(c(C4CC4)c2)-c2cc4cc(-c5cnc([C@@H]6CCCN6C(=O)[C@@H](NC(=O)OC)C(C)C)[nH]5)ccc4n2CO3)[nH]1)C(C)C | 700 pM | 454000 pM | 890000 pM | 700 pM | 74000 pM | – |

— ChEMBL document CHEMBL4431385, “Substituted tetracyclic indole core derivatives of HCV NS5A inhibitor MK-8742” (Bioorg Med Chem Lett, 2016)
